GPR7 antagonist: GPR7 receptor antagonists, primary screen, cell-based, fluorescence, single concentration | GPR7-expressing cells, fluorescence antagonist assay | inhibition, % at 4.4 µM | 1.1% of 290,000 active | AID 1861, 2009; in the data active means inhibition above about 16%, passing the limit was not always enough;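 further: cells stimulated with the agonist NPW; 0% = agonist with vehicle and 100% = vehicle without agonist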
Target sequence (P48145 whole entry, looked up): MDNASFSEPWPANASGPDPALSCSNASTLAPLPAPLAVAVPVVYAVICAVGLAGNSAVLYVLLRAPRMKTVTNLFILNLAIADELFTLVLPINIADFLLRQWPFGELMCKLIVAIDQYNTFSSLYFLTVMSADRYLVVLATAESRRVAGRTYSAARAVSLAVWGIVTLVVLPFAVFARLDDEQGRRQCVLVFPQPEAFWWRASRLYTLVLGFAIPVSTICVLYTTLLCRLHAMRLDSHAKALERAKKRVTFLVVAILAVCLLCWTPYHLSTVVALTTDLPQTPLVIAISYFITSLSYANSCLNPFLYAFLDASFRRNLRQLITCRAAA
OX1R antag-1: OX1R (HCRTR1) antagonists, primary screen, fluorescence, CHO/OX1R cells, Fluo-8 calcium, orexin A | Orexin/Hypocretin receptor type 1 (Homo sapiens), O43613 | Fluo-8 calcium fluorescence | inhibition, % at 5 µM | 0.43% of 330,000 active | AID 434989, 2010;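 active means inhibition above its plate's threshold, mean inhibition of all tested compounds on the plate plus 3 SD, cut at about 37% in these data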;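 further: 0% = orexin A challenge wells and 100% = SB-334867-A antagonist wells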
TAAR1 antagonist: human TAAR1 antagonists, primary screen, Fluo-8 calcium fluorescence, CHO RD-HGA16 cells; Trace amine-associated receptor 1 (Homo sapiens), Q96RJ0; antagonist; inhibition, % at 3 µM; 1.5% of 360,000 active;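 active means inhibition above a per-plate cutoff, the mean inhibition of test compounds on that plate plus 3 SD, cut at about 49% in these data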;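 further: 0% = DMSO plus EC80 beta-PEA response and 100% = DMSO alone without agonist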
Target sequence (Q96RJ0 whole entry, looked up): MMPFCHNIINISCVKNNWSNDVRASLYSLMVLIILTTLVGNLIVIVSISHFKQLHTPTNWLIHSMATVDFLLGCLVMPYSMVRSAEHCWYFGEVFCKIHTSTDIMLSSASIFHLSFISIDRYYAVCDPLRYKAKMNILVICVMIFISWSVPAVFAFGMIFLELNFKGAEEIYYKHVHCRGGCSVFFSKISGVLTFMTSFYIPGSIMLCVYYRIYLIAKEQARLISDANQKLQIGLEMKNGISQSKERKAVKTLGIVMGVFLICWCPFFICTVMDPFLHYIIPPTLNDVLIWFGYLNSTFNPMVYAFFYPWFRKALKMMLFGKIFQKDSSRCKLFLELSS
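Test system – hTAAR1-expressing CHO RD-HGA16 cells, Gα16-coupled · Reagent – β-PEA at EC80 concentration, post-compound challenge · Compound dosing – 3 µM, single point · Timing – 140 s kinetic read after compound, 140 s after agonist · Detection – Fluo-8 intracellular calcium dye fluorescence, real-time kinetic reads · Control set – DMSO and EC80 PEA controls · Repeats – n of 1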
TAAR1 ag: human TAAR1 agonists, primary screen, Fluo-8 calcium fluorescence, CHO RD-HGA16 cells | Trace amine-associated receptor 1 (Homo sapiens), Q96RJ0 | vehicle wells 0%, saturating PEA agonist 100% | activation, % at 3 µM | 0.99% of 360,000 active;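 active means activation above the mean activation of all test compounds in the run plus 3 SD, cut at about 38% in these data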
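Benchmarks: low control DMSO, high control PEA (EC100); System: CHO RD-HGA16 cells carrying human TAAR1 plus Gα16; Detection: Fluo-8 fluorescence, 5 s baseline then 140 s kinetic read; Schedule: 17-24 h plating, Fluo-8 75 min 37 °C, 30 min RT; Read-out basis: % activation from peak over basal fluorescence ratio, DMSO-to-PEA scaled.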
CHO parental Ca: ATP-evoked calcium signal inhibitors, parental CHO, primary screen, counter-screen for OX1R antagonist project, cell-based, fluorescence, Fluo-8 calcium dye. AID 463079, 2010. parental CHO-K1, ATP-induced calcium, Fluo-8 fluorescence. 0.63% of 330,000 active. inhibition, % at 5.6 µM;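 active means inhibition above that plate's mean sample inhibition plus 3 SD, cut at about 26% in these data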;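 further: 0% = ATP-challenged DMSO wells and 100% = DMSO wells without ATP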
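Test system: untransfected parental CHO cell line. Compound: one dose, 5.6 µM nominal. Detection: intracellular calcium via Fluo-8 no-wash fluorescent dye. Measure: % inhibition. Benchmarks: ATP-challenged DMSO wells low, unchallenged DMSO wells high.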
OX1R antag-2: antagonists of human orexin 1 receptor (OX1R) | Orexin/Hypocretin receptor type 1 (Homo sapiens), O43613 | OX1R-expressing cells, FRET antagonist read-out | inhibition, % at 6.6 µM | 1.8% of 330,000 active; in the data active means inhibition mostly above about 38%, no sharp cut-off; inactive means mostly below about 40%;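 further: 0% = agonist challenge alone and 100% = reference antagonist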
Active calls of the source: *; nt = not tested or not shown. This is a sample that favours compounds with a hit; in the whole collection about 4.6% have one here.

SMILES	GPR7 antagonist	OX1R antag-1	TAAR1 antagonist	TAAR1 ag	CHO parental Ca	OX1R antag-2
COc1ccccc1NS(=O)(=O)c1cc(NC(=O)/C=C/c2cccs2)ccc1N1CCOCC1	-8	-4	9	1	-1	26
Cc1cc(Cl)ccc1OCC(=O)Nc1ccncc1	5	8	5	10	49*	16
COC(=O)N1C[C@H](OCc2cn(-c3cc(Cl)cc(Cl)c3)nn2)[C@H](OCc2cn(-c3cc(Cl)cc(Cl)c3)nn2)C[C@@H]1c1ccccc1Br	nt	nt	0	0	nt	nt
Cc1noc(C)c1NC(=O)N(C)C[C@@H]1Oc2ccc(NS(=O)(=O)c3c(C)noc3C)cc2C(=O)N([C@H](C)CO)C[C@H]1C	nt	-8	14	1	1	1
COc1cccc(/C=C/C(=O)Nc2cccc(C(C)=O)c2)c1OC	-7	-20	6	20	-9	15
Cc1ccc(C(C)C)c(OCCN)c1	0	-1	-2	38*	-6	0
CCOC(=O)C1=CCN(S(=O)(=O)c2ccc(Cl)cc2)C1c1cccc(Cl)c1 (stereo not given)	nt	nt	21	-1	nt	nt
CCN(CC)CCCN1C(=O)CSC1c1ccc2c(c1)OCO2 (stereo not given)	-12	-21	-11	1	4	30
COc1ccc(OC)c(Nc2ccc(C(=O)O)cc2[N+](=O)[O-])c1	5	8	17	0	-3	33
Cc1c(C(=O)OCC(=O)N2CC(C)CC(C)C2)oc2ccccc12 (stereo not given)	nt	-24	-47	4	-17	70*
CSc1ccc(CN2CCC(N3CCC(C(=O)NC4CC4)CC3)CC2)cc1	nt	nt	-28	2	nt	nt
C=CCNC(=O)c1ccc(Sc2ccccc2)c([N+](=O)[O-])c1	12	-26	8	9	-25	36
Cc1ccccc1C(=O)N1CCN(C(=O)C(=O)c2cccc(C(F)(F)F)c2)CC1	nt	nt	-8	2	nt	nt
CC(=O)c1cccc(NC(=O)c2cccc3c(-c4cnn(C)c4)coc23)c1	nt	nt	55*	14	nt	nt
O=C(c1cc(COc2cccc(C(F)(F)F)c2)on1)N1CCC(c2ccncc2)CC1	12	31	-8	1	60*	22
COc1ccc(-c2[nH]ncc2-c2ccc(Cl)cc2)c(O)c1	-5	20	12	2	72*	12
O=C(COC(=O)c1ccccc1-c1ccccc1[N+](=O)[O-])c1ccccc1	-6	0	56*	10	18	30
Cc1nn(C)c(C)c1CN(Cc1nc(CCC(C)C)no1)C(C)C	18	34	17	5	41*	21
CCN(Cc1ccccc1)S(=O)(=O)c1ccc(C(=O)N(CCCN(C)C)c2nc3ccc(F)cc3s2)cc1	1	-15	40	41*	-7	4
COCCN(CCOC)c1nc(-c2ccccc2)nc2ccccc12	-8	nt	56*	9	nt	nt
Nc1[nH]c(C(=O)c2ccc(Br)cc2)c(-c2c(F)cccc2F)c1C(=O)NCCc1c[nH]c2ccccc12	nt	nt	18	1	nt	nt
O=C(Nc1ccc(OCC(F)(F)C(F)F)c(C(F)(F)F)c1)c1ccccc1O	18	66*	14	9	72*	85*
COc1ccc(C(CC(=O)O)NC(=O)COc2ccc(C)cc2)cc1OC (stereo not given)	-10	-1	-2	6	2	6
CSc1nc2nccc(-c3ccc4c(c3)OCO4)n2n1	-10	10	-33	1	-2	12
CCOC(=O)c1c(CSc2ccc(CC)cc2)oc2ccc(O)c(CN(C)C)c12	28	36	14	29	67*	-11
SMILES	GPR7 antagonist	OX1R antag-1	TAAR1 antagonist	TAAR1 ag	CHO parental Ca	OX1R antag-2
CC(C)(C)S(=O)(=O)N1C[C@H]2CC(=O)C(CCO)=C2[C@@H]1CCO	nt	nt	4	0	nt	nt
CN(C)CC(O)COc1cccc(OCC(O)CN(C)C)c1 (stereo not given)	-9	-6	10	3	7	12
COc1cc(N2C(=O)C=CC2=O)ccc1N1C(=O)C=CC1=O	nt	nt	-3	8	nt	nt
CC(=O)Nc1cccc(C(=O)OCC(=O)NNC(=O)c2ccc([N+](=O)[O-])cc2)c1	nt	-6	-34	4	2	52*
COc1ccc(N2CCN(S(=O)(=O)c3ccc4c(c3)CCCC4)CC2)c([N+](=O)[O-])c1	8	36	18	0	6	37*
CCOc1ncccc1C(=O)Nc1nnc(C)s1	-5	1	-8	1	-13	15
CCOc1ccccc1CNS(=O)(=O)c1ccc2[nH]c(=O)sc2c1	21*	-6	12	16	-3	20
NC(Cc1ccc(Cl)cc1)c1csc(Nc2ccc(C(=O)NCCCO)cn2)n1 (stereo not given)	nt	nt	-10	1	nt	nt
Cc1ccc(C)c(S(=O)(=O)N2CCN(C(=O)C3CCN(c4ncnc5sc(C)c(C)c45)CC3)CC2)c1	nt	17	59*	5	-3	-1
O=C(Nc1ccc2nc3n(c(=O)c2c1)CCCC3)c1cc([N+](=O)[O-])ccc1F	13	-4	nt	nt	8	52*
CCOC1=C2CN(S(=O)(=O)c3ccc(C)cc3)[C@H](c3cccc(Cl)c3)C[C@@H]2N(S(=O)(=O)c2ccccc2[N+](=O)[O-])[C@H](c2ccccc2)C1	nt	nt	-17	0	nt	nt
Cc1cc(C)cc(-n2ccnc2SCC(=O)O)c1	30*	4	-10	3	2	15
COC(=O)[C@]12C[C@H](CC(=O)N3CCN(C(=O)c4ccco4)CC3)C(=O)N(Cc3ccc4c(c3)OCO4)C1=C[C@H](C(C)(C)C)O[C@@H]2C	nt	nt	-17	2	nt	nt
COc1ccc(CN(C)C(=O)C(Cc2ccccc2)NC(=O)c2ccccc2)cc1F (stereo not given)	nt	nt	73*	14	nt	nt
CC(=O)Nc1ccc(S(=O)(=O)N2CCN=C2SCc2ccc([N+](=O)[O-])cc2)cc1	11	9	26	12	33*	22
COc1ccc(Nc2ccc(C(=O)O)cc2[N+](=O)[O-])cc1	-6	-23	12	3	1	55*
Cc1cccc2c3c([nH]c12)CCNC3	5	-4	28	40*	9	9
Cc1cc(C)cc(NC(=O)CSc2ccc(-c3cccs3)nn2)c1	3	8	-10	-1	-26	62*
O=C(COC(=O)c1ccccc1Nc1ccccc1)c1ccccc1	2	43*	15	7	6	20
Cc1ccc(OCCN2CCN(c3ncnc4sc(C)c(C)c34)CC2)cc1	8	-5	14	3	4	44*
COc1cc(OC)cc(-c2cc(N)n(S(=O)(=O)c3cccc4nsnc34)n2)c1	9	16	-5	4	4	49*

High-throughput results deposited in PubChem BioAssay by The Scripps Research Institute Molecular Screening Center.
